Experimental data taken from ChEMBL document CHEMBL2057171, “Arylstibonic acids are potent and isoform-selective inhibitors of Cdc25a and Cdc25b phosphatases” (Bioorg Med Chem, 2012).
Active and inactive are the calls of the source. No cut-off for these calls is given here.

Columns and labels:
Rattus norvegicus = organism: Rattus norvegicus; assay: Inhibition of rat GST-tagged synaptojanin SAC1 domain expressed in Escherichia coli XL-1 blue using I(1,4,5))P3 as substrate at 5 uM by malachite green assay
Procedure, shortened: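 GST-synaptojanin was expressed in E. coli XL-1 blue (1 mM IPTG, 18°C, 24 h) and purified on glutathione sepharose. Substrate: 50 µM PI(4)P in octylglucoside mixed micelles for synaptojanin; 50 µM I(1,4,5)P3 for SAC1. Assay ran at 37°C in 100 mM Tris pH 7.4, 4 mM MgCl2 with 5 µM compound. Malachite green stopped the reaction, colour developed 10 min, and absorbance was read at 625 nm. Heat-denatured enzyme served as blank. Triplicates.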

[1] = molecular target: Receptor-type tyrosine-protein phosphatase beta (Homo sapiens) (UniProt P23467); assay: Inhibition of PTP-beta receptor using p-NPP as substrate at 5 uM by colorimetric analysis
Sequence of Receptor-type tyrosine-protein phosphatase beta (Homo sapiens) (P23467 whole entry, looked up): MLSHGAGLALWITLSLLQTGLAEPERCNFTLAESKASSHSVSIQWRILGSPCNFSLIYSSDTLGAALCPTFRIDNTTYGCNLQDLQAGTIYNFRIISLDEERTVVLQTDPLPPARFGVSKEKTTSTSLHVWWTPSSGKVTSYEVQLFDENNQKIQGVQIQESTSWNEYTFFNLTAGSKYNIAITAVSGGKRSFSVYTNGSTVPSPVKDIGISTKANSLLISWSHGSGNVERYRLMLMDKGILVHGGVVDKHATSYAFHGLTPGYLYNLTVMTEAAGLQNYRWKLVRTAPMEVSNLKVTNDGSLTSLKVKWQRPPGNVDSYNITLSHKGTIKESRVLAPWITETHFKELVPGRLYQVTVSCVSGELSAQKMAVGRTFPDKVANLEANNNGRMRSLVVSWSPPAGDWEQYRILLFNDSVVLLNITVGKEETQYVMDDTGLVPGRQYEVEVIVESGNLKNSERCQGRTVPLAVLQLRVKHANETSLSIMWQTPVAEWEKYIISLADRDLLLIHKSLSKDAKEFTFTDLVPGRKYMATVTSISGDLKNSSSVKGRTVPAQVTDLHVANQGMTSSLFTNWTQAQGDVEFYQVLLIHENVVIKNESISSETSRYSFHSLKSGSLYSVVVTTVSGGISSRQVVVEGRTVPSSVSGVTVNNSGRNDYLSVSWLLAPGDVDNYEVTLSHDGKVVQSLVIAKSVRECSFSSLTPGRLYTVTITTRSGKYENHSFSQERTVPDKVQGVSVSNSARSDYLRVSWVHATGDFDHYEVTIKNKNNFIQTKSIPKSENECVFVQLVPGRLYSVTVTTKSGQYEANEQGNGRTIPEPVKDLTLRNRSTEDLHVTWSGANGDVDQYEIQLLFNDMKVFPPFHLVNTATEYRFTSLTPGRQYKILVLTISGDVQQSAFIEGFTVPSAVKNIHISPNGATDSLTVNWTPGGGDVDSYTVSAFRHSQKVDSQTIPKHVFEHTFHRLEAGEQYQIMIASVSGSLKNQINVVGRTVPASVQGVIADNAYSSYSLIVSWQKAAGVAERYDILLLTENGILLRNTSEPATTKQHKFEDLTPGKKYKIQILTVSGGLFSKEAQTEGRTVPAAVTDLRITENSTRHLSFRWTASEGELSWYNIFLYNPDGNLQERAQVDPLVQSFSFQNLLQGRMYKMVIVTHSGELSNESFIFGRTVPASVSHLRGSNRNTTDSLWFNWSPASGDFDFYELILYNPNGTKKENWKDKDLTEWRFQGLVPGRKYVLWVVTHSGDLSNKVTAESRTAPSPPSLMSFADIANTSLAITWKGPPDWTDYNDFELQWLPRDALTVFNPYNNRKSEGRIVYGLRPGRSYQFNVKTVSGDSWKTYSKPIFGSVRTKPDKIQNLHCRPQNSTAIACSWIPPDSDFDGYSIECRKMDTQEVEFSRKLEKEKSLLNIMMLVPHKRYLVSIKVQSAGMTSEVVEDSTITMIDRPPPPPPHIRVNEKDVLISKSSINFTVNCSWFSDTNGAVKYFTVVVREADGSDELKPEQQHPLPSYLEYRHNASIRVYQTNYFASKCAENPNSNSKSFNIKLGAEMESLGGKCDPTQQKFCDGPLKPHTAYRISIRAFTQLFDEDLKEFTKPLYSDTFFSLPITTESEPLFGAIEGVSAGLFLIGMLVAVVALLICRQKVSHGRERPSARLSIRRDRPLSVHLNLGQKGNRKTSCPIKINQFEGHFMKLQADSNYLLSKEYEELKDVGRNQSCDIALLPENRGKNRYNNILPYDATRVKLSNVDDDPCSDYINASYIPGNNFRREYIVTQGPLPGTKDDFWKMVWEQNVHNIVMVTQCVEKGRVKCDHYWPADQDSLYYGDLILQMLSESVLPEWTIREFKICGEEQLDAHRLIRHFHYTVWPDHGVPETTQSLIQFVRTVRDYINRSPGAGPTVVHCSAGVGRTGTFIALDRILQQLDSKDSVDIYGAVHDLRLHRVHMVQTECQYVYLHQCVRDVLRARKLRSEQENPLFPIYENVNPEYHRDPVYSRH
Procedure, shortened: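 Purchased PTP-β assayed with 1 mM p-NPP (near KM) in 25 mM Hepes pH 7.4, 50 mM NaCl, 5 mM DTT; arylstibonate fixed at 5 µM. The reaction was started by adding p-NPP in water, and p-nitrophenol release was read at 405 nm. Reported as % inhibition from triplicates, with standard error.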

[2] = molecular target: M-phase inducer phosphatase 2 (Homo sapiens) (UniProt P30305); assay: Mixed-type inhibition of N-terminal His-tagged Cdc25b catalytic domain expressed in Escherichia coli BL21(DE3) using 3-O-Methylfluorescein phosphate as substrate by Michaelis-Menten plot analysis
Sequence of M-phase inducer phosphatase 2 (Homo sapiens) (P30305 whole entry, the tested form may be a part): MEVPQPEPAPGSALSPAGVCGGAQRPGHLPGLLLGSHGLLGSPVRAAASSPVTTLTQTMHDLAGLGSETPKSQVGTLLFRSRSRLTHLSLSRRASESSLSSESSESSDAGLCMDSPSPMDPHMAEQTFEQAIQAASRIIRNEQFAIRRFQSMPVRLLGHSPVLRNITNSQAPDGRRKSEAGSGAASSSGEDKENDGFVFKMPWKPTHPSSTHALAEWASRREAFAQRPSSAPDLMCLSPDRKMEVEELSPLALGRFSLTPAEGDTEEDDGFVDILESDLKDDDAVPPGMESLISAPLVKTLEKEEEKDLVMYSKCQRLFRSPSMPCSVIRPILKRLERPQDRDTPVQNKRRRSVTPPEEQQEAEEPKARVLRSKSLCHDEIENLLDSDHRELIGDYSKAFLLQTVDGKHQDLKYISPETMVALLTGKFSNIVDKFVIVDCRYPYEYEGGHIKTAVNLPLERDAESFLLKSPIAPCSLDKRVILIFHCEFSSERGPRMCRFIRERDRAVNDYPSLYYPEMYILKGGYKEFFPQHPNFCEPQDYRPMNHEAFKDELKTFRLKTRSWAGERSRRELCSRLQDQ
Procedure, shortened: (§1)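 Steady-state kinetics of the Cdc25a and Cdc25b catalytic domains with varying OMFP and several arylstibonate concentrations. Run at 20 °C in 100 mM Tris pH 7.4 with 2 mM DTT, after a 10 min RT enzyme–inhibitor preincubation. Fluorescence read at ex 485/em 525 nm. Michaelis–Menten plots give apparent Km and Vmax; secondary plots give Ki.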

[3] = molecular target: M-phase inducer phosphatase 1 (Homo sapiens) (UniProt P30304); assay: Mixed-type inhibition of N-terminal His-tagged Cdc25a catalytic domain expressed in Escherichia coli BL21(DE3) using 3-O-Methylfluorescein phosphate as substrate by Michaelis-Menten plot analysis; procedure, shortened: as §1
Sequence of M-phase inducer phosphatase 1 (Homo sapiens) (P30304 whole entry, the tested form may be a part): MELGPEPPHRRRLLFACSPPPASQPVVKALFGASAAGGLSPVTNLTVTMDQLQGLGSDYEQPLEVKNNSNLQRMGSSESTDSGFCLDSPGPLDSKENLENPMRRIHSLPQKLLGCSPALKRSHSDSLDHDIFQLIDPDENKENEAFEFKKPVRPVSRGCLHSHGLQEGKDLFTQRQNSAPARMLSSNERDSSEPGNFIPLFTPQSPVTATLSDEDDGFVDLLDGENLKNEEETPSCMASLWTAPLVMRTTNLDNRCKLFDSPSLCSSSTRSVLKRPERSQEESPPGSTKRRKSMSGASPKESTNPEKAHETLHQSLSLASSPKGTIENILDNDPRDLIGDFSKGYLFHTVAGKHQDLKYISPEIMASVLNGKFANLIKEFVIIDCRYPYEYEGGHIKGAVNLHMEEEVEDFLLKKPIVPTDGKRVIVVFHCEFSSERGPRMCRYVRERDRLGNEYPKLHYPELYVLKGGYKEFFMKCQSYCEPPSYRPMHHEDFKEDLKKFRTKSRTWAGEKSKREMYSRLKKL

[4] = molecular target: M-phase inducer phosphatase 2 (Homo sapiens) (UniProt P30305); assay: Reversible inhibition of N-terminal His-tagged Cdc25b catalytic domain expressed in Escherichia coli BL21(DE3) using 3-O-Methylfluorescein phosphate as substrate at 4 times IC50 by 10-fold dilution method
Procedure, shortened: (§2)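 Reversibility test by dilution. Cdc25a or Cdc25b is preincubated with arylstibonate, then diluted 10-fold in reaction buffer (100 mM Tris pH 7.4, 2 mM DTT). Activity is then measured in the OMFP fluorescence assay (ex 485/em 525 nm, 20 °C) and expressed as % of the uninhibited reaction.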

[5] = molecular target: M-phase inducer phosphatase 1 (Homo sapiens) (UniProt P30304); assay: Reversible inhibition of N-terminal His-tagged Cdc25a catalytic domain expressed in Escherichia coli BL21(DE3) using 3-O-Methylfluorescein phosphate as substrate at 4 times IC50 by 10-fold dilution method; procedure, shortened: as §2

Substance | inhibition (Rattus norvegicus) | inhibition [1] | inhibition [2] | inhibition [3] | inhibition [4] | inhibition [5]
2-(3-stibonobenzyl)malonic acid | > 40% | > 90% | – | – | – | –
2-(3-stibonophenoxy)acetic acid | > 40% | > 90% | – | – | – | –
2-(4-stibonobenzyl)malonic acid | < 40% | 67% | – | – | – | –
2-nitro-4-stibonobenzoic acid | > 40% | > 90% | – | – | – | –
2-nitrophenylstibonic acid | > 40% | > 90% | – | – | – | –
3-(3-ethoxy-2-(ethoxycarbonyl)-3-oxopropyl)phenylstibonic acid | < 40% | inactive | – | – | – | –
3-(3-stibonophenyl)propanoic acid | > 40% | > 90% | Active | Active | Active | Active
3-(methoxycarbonyl)phenylstibonic acid | < 40% | inactive | – | – | – | –
3-nitrophenylstibonic acid | < 40% | 50% | – | – | – | –
3-stibonobenzoic acid | < 40% | 78% | – | – | – | –
4-(2-ethoxy-2-oxoethyl)phenylstibonic acid | > 40% | > 90% | – | – | – | –
4-((4-hydroxyphenyl)diazenyl)phenylstibonic acid | > 40% | > 90% | – | – | – | –
4-benzamidophenylstibonic acid | > 40% | > 90% | – | – | – | –
4-hydroxyphenylstibonic acid | < 40% | inactive | – | – | – | –
4-iodophenylstibonic acid | > 40% | > 90% | – | – | – | –
4-stibonobenzoic acid | < 40% | 72% | – | – | – | –
4-stibonophthalic acid | < 40% | 51% | – | – | – | –
(E)-3-(3-stibonophenyl)acrylic acid | > 40% | > 90% | Active | Active | Active | Active
PHENYLSTIBONIC ACID | < 40% | inactive | – | – | – | –
